Reference: ChEMBL document CHEMBL1275351, “Novel spirotetracyclic zwitterionic dual H(1)/5-HT(2A) receptor antagonists for the treatment of sleep disorders” (J Med Chem, 2010)

Key:
[1] = Oral bioavailability in Sprague-Dawley rat at 1 mg/kg; assay type: ADME, organism-based; conditions: in vivo
In short: (§1)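 Male Sprague-Dawley rats, cassette dosing. Compounds were given as an iv bolus and as an oral suspension. Blood samples were taken at intervals up to 24 h, processed by protein precipitation and analysed by HPLC-MS/MS.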

Cytochrome P450 2C19 = Cytochrome P450 2C19 (Homo sapiens, UniProt P33261); assay: Inhibition of human CYP2C19 transfected in bactosome expression system by spectrofluorimetry; assay type: ADME
In short: (§2)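 Recombinant human CYP Bactosomes (0.1 mg/mL) in 50 mM phosphate buffer, pH 7.4. Compound at 0.1-10 μM was preincubated with fluorogenic substrate for 10 min at 37 °C, and the reaction was started with an NADPH regenerating system. Metabolite fluorescence was followed for 10 min. Substrates: 1A2 ethoxyresorufin 0.5 μM; 2C9 FCA 50 μM; 2C19 BMC 10 μM; 2D6 MMC 10 μM; 3A4 DEF 1 μM or 7-BQ 25 μM. Run in triplicate.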

[2] = molecular target: Voltage-gated inwardly rectifying potassium channel KCNH2 (Homo sapiens, UniProt Q12809); assay: Displacement of [3H]dofetilide from human ERG by scintillation proximity assay
[3] = molecular target: 5-hydroxytryptamine receptor 2A (Homo sapiens, UniProt P28223); assay: Antagonist activity at human 5HT2A receptor expressed in HEK cells assessed as inhibition of intracellular calcium accumulation by aequorin assay; assay type: functional, cell-based, HEK293
[4] = Half life in Sprague-Dawley rat at 0.5 mg/kg, iv and 1 mg/kg, po; assay type: ADME, organism-based; conditions: in vivo; in short: as §1
Histamine H1 receptor [5] = molecular target: Histamine H1 receptor (Rattus norvegicus, UniProt P31390); assay: Displacement of [3H]pyrilamine from histamine H1 receptor in Sprague-Dawley rat cortical membrane by liquid scintillation counting
In short: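 Cerebral cortex membranes from male Sprague-Dawley rats (200-250 g), 150 μg/well. Incubated with 0.6 nM [3H]pyrilamine in 50 mM HEPES, pH 7.4, for 2 h at room temperature. Filtered on PEI-soaked GF/B and counted by scintillation. Nonspecific binding with 10 μM cetirizine. Ki by Cheng-Prusoff; mean of two experiments in duplicate.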

[6] = Fraction unbound in rat brain; assay type: ADME, tissue-based
[7] = molecular target: T1, 5-hydroxytryptamine receptor 2C (Homo sapiens, UniProt P28335); assay: Antagonist activity at human 5HT2C receptor expressed in human SH-SY5Y cells by FLIPR assay; assay type: functional, cell-based
T1 sequence (P28335 whole entry): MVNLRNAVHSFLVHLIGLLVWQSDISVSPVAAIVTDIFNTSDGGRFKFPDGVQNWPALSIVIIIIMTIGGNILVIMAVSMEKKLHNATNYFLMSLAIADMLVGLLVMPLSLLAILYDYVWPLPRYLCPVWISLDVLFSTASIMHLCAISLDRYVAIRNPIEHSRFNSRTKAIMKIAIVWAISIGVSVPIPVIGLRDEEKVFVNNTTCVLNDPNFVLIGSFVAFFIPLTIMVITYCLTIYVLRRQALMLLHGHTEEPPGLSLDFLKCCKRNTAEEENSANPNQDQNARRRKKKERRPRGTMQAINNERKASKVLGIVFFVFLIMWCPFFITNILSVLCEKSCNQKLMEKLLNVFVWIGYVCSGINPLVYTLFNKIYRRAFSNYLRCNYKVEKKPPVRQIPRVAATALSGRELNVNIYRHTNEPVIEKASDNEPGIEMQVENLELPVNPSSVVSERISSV

[8] = Ratio of drug level in brain to blood in Sprague-Dawley rat at 0.5 mg/kg, iv and 1 mg/kg, po; assay type: ADME, organism-based; conditions: read-out: BBR
In short: (§3)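 Male Sprague-Dawley rats, cassette dosing, iv bolus or oral suspension. Blood and brain levels were measured by protein precipitation and HPLC-MS/MS. Brain:blood ratio was taken from AUC0-8h after oral dosing, or at 1 h after iv dosing for one compound.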

[9] = Volume of distribution at steady state in Sprague-Dawley rat at 0.5 mg/kg, iv and 1 mg/kg, po; assay type: ADME, organism-based; conditions: in vivo, read-out: Vdss; in short: as §1
Cytochrome P450 1A2 = molecular target: T2, Cytochrome P450 1A2 (Homo sapiens, UniProt P05177); assay: Inhibition of human CYP1A2 transfected in bactosome expression system by spectrofluorimetry; assay type: ADME; in short: as §2
T2 sequence (P05177 whole entry): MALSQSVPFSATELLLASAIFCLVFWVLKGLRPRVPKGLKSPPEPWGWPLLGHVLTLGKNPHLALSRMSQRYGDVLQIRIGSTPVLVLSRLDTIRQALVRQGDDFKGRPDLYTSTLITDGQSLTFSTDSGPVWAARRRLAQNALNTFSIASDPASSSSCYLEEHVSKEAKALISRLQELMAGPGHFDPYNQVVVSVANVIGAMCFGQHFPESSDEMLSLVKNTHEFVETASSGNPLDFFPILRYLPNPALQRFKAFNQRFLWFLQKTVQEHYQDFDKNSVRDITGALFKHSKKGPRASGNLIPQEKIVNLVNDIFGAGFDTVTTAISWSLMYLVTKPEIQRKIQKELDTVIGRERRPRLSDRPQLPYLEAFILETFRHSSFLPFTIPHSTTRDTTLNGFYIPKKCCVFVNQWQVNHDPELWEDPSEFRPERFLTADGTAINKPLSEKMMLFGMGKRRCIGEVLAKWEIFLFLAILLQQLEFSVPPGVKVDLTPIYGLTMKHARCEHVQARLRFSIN

[10] = molecular target: 5-hydroxytryptamine receptor 2B (Homo sapiens, UniProt P41595); assay: Antagonist activity at human 5HT2B receptor expressed in human SH-SY5Y cells by FLIPR assay
[11] = molecular target: 5-hydroxytryptamine receptor 2A (Rattus norvegicus, UniProt P14842); assay: Displacement of [3H]ketanserin from 5HT2A receptor in Sprague-Dawley rat cortical membrane by liquid scintillation counting
In short: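 Cerebral cortex membranes from male Sprague-Dawley rats (200-250 g), 50 μg/well. Incubated with 1 nM [3H]ketanserin in 50 mM Tris-HCl, 10 mM MgCl2, pH 7.4, for 1 h at 37 °C with shaking. Filtered on PEI-soaked GF/B and counted by scintillation. Nonspecific binding with 10 μM mianserin. Ki by Cheng-Prusoff; mean of two experiments in duplicate.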

[12] = Blood clearance in Sprague-Dawley rat at 0.5 mg/kg, iv and 1 mg/kg, po; assay type: ADME, organism-based; conditions: whole blood; in short: as §1
Cytochrome P450 2C9 = Cytochrome P450 2C9 (Homo sapiens, UniProt P11712); assay: Inhibition of human CYP2C9 transfected in bactosome expression system by spectrofluorimetry; assay type: ADME; in short: as §2
Cytochrome P450 3A4 = Cytochrome P450 3A4 (Homo sapiens, UniProt P08684); assay: Inhibition of human CYP3A4 transfected in bactosome expression system by spectrofluorimetry; assay type: ADME; in short: as §2
[13] = Fraction unbound in rat blood; assay type: ADME, tissue-based
Histamine H1 receptor [14] = molecular target: Histamine H1 receptor (Homo sapiens, UniProt P35367); assay: Antagonist activity against human histamine H1 receptor expressed in CHO cells by FLIPR assay; assay type: functional, cell-based
Cytochrome P450 2D6 = Cytochrome P450 2D6 (Homo sapiens, UniProt P10635); assay: Inhibition of human CYP2D6 transfected in bactosome expression system by spectrofluorimetry; assay type: ADME; in short: as §2
[15] = Oral bioavailability in Sprague-Dawley rat at 3 mg/kg; assay type: ADME, organism-based; conditions: in vivo; in short: as §1
[16] = Volume of distribution at steady state in Sprague-Dawley rat at 1 mg/kg, iv and 3 mg/kg, po; assay type: ADME, organism-based; conditions: in vivo, read-out: Vdss; in short: as §1
[17] = Half life in Sprague-Dawley rat at 1 mg/kg, iv and 3 mg/kg, po; assay type: ADME, organism-based; conditions: in vivo; in short: as §1
[18] = Ratio of drug level in brain to blood in Sprague-Dawley rat at 1 mg/kg, iv and 3 mg/kg, po; assay type: ADME, organism-based; conditions: read-out: BBR; in short: as §3
[19] = Blood clearance in Sprague-Dawley rat at 1 mg/kg, iv and 3 mg/kg, po; assay type: ADME, organism-based; conditions: whole blood; in short: as §1
[20] = Selectivity ratio of pKi for human alpha1A adrenergic receptor to pKi for human Alpha-1B adrenergic receptor

Sequence of 5-hydroxytryptamine receptor 2B (P41595 whole entry): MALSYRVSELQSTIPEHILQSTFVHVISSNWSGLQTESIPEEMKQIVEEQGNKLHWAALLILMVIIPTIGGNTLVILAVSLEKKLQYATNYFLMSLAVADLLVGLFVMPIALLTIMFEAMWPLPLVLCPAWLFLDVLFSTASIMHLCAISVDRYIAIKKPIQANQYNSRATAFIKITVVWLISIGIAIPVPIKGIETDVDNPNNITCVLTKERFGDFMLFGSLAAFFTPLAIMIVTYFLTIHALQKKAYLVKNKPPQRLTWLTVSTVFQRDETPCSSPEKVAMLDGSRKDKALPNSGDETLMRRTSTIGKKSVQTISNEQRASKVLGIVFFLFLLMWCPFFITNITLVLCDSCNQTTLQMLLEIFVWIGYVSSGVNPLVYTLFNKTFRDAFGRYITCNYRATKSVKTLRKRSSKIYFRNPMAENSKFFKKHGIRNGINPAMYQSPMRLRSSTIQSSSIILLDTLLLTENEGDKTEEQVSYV
Sequence of 5-hydroxytryptamine receptor 2A (Homo sapiens, UniProt P28223) (P28223 whole entry): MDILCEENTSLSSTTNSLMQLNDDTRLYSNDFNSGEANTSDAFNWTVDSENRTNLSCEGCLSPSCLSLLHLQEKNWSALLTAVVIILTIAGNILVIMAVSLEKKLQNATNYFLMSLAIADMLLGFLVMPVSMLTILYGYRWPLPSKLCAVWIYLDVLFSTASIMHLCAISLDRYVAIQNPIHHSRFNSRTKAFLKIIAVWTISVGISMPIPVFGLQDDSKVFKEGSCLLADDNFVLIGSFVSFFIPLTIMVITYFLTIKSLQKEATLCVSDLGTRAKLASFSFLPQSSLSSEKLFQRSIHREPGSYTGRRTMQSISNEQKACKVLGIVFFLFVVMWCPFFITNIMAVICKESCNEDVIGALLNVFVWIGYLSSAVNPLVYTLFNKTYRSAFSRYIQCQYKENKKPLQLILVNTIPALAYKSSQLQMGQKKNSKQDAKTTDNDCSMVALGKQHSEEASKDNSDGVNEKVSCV
Sequence of Histamine H1 receptor (Homo sapiens, UniProt P35367) (P35367 whole entry): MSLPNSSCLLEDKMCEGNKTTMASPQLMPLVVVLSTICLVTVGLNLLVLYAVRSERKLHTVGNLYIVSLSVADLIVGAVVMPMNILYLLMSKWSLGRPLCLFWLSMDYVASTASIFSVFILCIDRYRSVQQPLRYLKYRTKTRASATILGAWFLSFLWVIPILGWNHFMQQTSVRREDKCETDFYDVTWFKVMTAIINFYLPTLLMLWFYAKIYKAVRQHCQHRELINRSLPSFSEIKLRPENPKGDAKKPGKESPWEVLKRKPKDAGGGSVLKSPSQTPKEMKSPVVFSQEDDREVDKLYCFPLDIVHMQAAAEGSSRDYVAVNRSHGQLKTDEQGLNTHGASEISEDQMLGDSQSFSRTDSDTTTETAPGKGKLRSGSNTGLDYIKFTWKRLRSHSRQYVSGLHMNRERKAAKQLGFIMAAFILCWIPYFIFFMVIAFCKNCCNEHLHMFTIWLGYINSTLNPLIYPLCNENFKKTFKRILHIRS
Sequence of Cytochrome P450 3A4 (P08684 whole entry): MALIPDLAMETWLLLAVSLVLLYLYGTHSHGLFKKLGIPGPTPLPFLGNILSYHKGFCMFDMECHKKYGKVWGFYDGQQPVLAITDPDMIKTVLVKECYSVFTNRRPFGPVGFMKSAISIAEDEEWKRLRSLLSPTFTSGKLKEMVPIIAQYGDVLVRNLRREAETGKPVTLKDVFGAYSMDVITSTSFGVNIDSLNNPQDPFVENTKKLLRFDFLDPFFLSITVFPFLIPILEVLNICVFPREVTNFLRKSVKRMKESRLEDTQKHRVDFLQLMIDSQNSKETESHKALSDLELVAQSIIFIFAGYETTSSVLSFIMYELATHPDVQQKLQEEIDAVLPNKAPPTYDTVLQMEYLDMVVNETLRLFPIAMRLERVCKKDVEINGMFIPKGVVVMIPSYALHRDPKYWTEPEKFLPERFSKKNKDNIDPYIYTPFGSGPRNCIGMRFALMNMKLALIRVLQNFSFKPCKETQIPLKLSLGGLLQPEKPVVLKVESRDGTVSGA
Sequence of Cytochrome P450 2D6 (P10635 whole entry): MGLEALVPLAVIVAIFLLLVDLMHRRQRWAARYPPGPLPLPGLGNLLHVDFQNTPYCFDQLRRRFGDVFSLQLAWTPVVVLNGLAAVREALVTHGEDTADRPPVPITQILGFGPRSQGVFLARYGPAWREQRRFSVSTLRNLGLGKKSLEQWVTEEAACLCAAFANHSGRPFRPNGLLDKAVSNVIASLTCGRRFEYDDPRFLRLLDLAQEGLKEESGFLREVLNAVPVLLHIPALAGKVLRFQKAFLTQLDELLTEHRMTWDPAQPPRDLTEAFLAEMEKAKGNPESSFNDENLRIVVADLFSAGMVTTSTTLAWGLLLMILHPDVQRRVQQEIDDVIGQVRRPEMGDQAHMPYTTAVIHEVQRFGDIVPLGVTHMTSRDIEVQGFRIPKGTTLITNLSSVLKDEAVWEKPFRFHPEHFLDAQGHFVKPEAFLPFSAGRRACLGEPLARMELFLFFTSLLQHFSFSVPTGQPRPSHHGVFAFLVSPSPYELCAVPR
Sequence of Voltage-gated inwardly rectifying potassium channel KCNH2 (Q12809 whole entry): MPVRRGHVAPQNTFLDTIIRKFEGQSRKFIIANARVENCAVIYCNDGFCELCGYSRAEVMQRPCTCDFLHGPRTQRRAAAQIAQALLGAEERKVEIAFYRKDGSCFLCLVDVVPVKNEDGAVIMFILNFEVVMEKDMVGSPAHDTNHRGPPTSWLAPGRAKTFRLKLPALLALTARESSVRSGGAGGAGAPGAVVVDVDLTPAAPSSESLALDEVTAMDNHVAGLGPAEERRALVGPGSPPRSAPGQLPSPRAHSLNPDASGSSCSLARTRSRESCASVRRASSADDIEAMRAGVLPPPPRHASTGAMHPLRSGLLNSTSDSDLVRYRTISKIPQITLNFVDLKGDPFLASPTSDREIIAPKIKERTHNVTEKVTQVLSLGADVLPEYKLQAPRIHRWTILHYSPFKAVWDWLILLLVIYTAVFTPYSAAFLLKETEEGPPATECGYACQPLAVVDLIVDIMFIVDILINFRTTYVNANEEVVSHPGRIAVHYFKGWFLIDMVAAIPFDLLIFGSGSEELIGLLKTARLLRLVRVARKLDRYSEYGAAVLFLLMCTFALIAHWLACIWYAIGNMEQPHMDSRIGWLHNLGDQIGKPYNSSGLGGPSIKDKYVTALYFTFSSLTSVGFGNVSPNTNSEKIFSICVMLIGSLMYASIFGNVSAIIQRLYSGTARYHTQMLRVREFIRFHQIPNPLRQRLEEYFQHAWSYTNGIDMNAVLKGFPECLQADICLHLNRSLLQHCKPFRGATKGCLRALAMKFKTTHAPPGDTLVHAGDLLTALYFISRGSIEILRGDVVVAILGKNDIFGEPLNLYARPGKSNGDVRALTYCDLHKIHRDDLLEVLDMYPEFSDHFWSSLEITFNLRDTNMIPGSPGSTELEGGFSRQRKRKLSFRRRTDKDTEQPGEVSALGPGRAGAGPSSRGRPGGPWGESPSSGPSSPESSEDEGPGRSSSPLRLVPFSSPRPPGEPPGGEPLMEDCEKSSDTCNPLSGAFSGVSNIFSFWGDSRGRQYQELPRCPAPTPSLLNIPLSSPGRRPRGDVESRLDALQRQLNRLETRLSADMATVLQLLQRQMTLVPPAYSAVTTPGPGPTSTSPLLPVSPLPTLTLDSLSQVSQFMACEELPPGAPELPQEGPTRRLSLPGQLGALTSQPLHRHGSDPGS
Sequence of 5-hydroxytryptamine receptor 2A (Rattus norvegicus, UniProt P14842) (P14842 whole entry): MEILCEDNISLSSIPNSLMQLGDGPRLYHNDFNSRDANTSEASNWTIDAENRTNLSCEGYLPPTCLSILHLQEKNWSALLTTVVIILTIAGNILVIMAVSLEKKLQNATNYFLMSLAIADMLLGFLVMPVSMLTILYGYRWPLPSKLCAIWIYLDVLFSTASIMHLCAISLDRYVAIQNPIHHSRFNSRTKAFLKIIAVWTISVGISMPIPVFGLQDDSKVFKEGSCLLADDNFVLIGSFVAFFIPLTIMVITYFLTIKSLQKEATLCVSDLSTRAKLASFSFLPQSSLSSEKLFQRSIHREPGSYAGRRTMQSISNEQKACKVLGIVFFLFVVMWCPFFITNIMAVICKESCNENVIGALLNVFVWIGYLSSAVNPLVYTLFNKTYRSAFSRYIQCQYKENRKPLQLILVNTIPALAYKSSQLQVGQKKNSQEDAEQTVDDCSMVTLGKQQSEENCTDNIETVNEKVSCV
Sequence of Histamine H1 receptor (Rattus norvegicus, UniProt P31390) (P31390 whole entry): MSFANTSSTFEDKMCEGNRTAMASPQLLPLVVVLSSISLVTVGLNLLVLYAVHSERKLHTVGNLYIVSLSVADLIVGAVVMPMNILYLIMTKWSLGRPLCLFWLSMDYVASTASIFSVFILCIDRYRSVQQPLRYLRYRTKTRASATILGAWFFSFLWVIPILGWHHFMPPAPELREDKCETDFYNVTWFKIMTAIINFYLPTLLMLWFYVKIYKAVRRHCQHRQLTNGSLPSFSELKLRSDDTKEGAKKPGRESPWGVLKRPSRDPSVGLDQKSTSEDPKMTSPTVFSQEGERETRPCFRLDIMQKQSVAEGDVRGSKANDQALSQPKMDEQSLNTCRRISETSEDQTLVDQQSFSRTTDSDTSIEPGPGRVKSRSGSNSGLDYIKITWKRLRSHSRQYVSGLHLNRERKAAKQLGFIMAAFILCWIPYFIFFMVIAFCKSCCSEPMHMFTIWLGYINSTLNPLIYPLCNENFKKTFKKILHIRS

Row | IC50 (Cytochrome P450 2C19) | Ki [3] | Ki (Histamine H1 receptor [5]) | fraction unbound [6] | Ki [7] | IC50 (Cytochrome P450 1A2) | Ki [10] | Ki [11] | IC50 (Cytochrome P450 2C9) | IC50 (Cytochrome P450 3A4) | fraction unbound [13] | Ki (Histamine H1 receptor [14]) | IC50 (Cytochrome P450 2D6) | Structure (SMILES) | IC50 [2] | further results
1 | > 10000 nM | 31.6 nM | 5.37 nM | 0.023 | 63.1 nM | > 10000 nM | 398 nM | 69.2 nM | > 10000 nM | > 10000 nM | 0.08 | 31.6 nM | > 10000 nM | O=C(O)[C@]12C[C@H]1CN(C1CC[C@]3(Cc4ccccc4Cc4ccccc43)C1)C2 (stereo partly drawn) | > 39800 nM | bioavailability [1]: 62%; half-life [4]: 5.3 h; Kp [8]: 2.2; Vd [9]: 2.4 L/kg; clearance [12]: 5 mL/min/kg
2 | > 10000 nM | 50.1 nM | 12.3 nM | 0.02 | 1000 nM | > 10000 nM | > 2000 nM | 355 nM | > 10000 nM | > 10000 nM | 0.084 | 39.8 nM | > 10000 nM | O=C(O)C1(F)CCN(C2CC[C@]3(Cc4ccccc4Cc4ccccc43)C2)CC1 (stereo partly drawn) | > 39800 nM | bioavailability [15]: 22%; Vd [16]: 3.8 L/kg; half-life [17]: 1.2 h; Kp [18]: 0.1; clearance [19]: 61 mL/min/kg
3 | – | 12.6 nM | – | – | 7.94 nM | – | 15.8 nM | – | – | – | – | 3.98 nM | – | CN(C)C1CC[C@]2(Cc3ccccc3Cc3ccccc32)C1 (stereo partly drawn) | – | pKi [20]: < 6
